Experimental data: ChEMBL document CHEMBL4610030, “Identification of human lactate dehydrogenase A inhibitors with anti-osteosarcoma activity through cell-based phenotypic screening” (Bioorg Med Chem Lett, 2020)
One block for each compound: values may come before it. Calls of active or inactive are those of the source. The calls are words filed in the database; no cut-off is given here.

Legend:
[1] = target: T1, L-lactate dehydrogenase A chain (Homo sapiens, UniProt P00338); test: Binding affinity at human LDHA assessed as dissociation constant by isothermal titration calorimetry
In short: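 Compounds were titrated into hLDHA by isothermal titration calorimetry to obtain Kd.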

SAOS-2 = test: Antiproliferative activity against human Saos2 cells assessed as reduction in cell viability incubated for 24 to 72 hrs by IncuCyte zoom live cell analysis; format: functional, cell-based
[2] = target: T1, L-lactate dehydrogenase A chain; test: Inhibition of human LDHA at 5 uM using NADH and pyruvate by microplate reader based assay relative to control
In short: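 Recombinant-free description: hLDHA was incubated with pyruvate and NADH plus compound at 5 µM. NADH consumption was followed as the decrease in absorbance at 340 nm on a microplate reader and expressed as inhibitory rate.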

U2OS = test: Antiproliferative activity against human U2OS cells assessed as reduction in cell viability incubated for 24 to 72 hrs by IncuCyte zoom live cell analysis; format: functional, cell-based
MG-63 [3] = test: Antiproliferative activity against human MG63 cells assessed as reduction in cell viability incubated for 24 to 72 hrs by IncuCyte zoom live cell analysis; format: functional, cell-based
[4] = target: T1, L-lactate dehydrogenase A chain; test: Inhibition of human LDHA using NADH and pyruvate by microplate reader based assay
In short: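 hLDHA activity was measured with pyruvate and NADH across full dose-response to give EC50. The read-out was the decline in absorbance at 340 nm on a microplate reader.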

HOS = test: Antiproliferative activity against human HOS cells assessed as reduction in cell viability incubated for 24 to 72 hrs by IncuCyte zoom live cell analysis; format: functional, cell-based
MG-63 [5] = test: Induction of apoptosis in human MG63 cells assessed as viable cells at 5 uM measured after 12 hrs by annexin V-propidium iodide staining-based flow cytometry (reference value: 98.11 %); format: functional; settings: MG-63, 12 h, read-out: Activity
In short: (§1)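 MG-63 cells were treated at 5 µM for 12, 18 or 24 h, or at 2, 5 or 10 µM for 24 h. Cells were then stained with annexin V-FITC/PI and analysed by flow cytometry for apoptotic populations.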

MG-63 [6] = test: Induction of apoptosis in human MG63 cells assessed as early apoptotic cells at 2 uM measured after 24 hrs by annexin V-propidium iodide staining-based flow cytometry (reference value: 0.16 %); format: functional; in short: as §1
MG-63 [7] = test: Induction of apoptosis in human MG63 cells assessed as early apoptotic cells at 5 uM measured after 18 hrs by annexin V-propidium iodide staining-based flow cytometry (reference value: 0.14 %); format: functional; in short: as §1
[8] = target: T1, L-lactate dehydrogenase A chain; test: Inhibition of LDHA in human MG63 cells assessed as reduction in proton production rate at 2 to 10 uM incubated for 4 hrs by seahorse XFe96 analyser based assay; format: cell-based; settings: MG-63
MG-63 [9] = test: Induction of apoptosis in human MG63 cells measured after 24 hrs by annexin V-propidium iodide staining-based flow cytometry; format: functional, cell-based; in short: as §1
MG-63 [10] = test: Induction of apoptosis in human MG63 cells assessed as necrotic cells at 5 uM measured after 24 hrs by annexin V-propidium iodide staining-based flow cytometry (reference value: 0.84 to 2.10 %); format: functional; in short: as §1
MG-63 [11] = test: Induction of apoptosis in human MG63 cells assessed as late apoptotic cells at 5 uM measured after 24 hrs by annexin V-propidium iodide staining-based flow cytometry (reference value: 0.91 to 1.44 %); format: functional; in short: as §1
MG-63 [12] = test: Induction of apoptosis in human MG63 cells assessed as viable cells at 5 uM measured after 18 hrs by annexin V-propidium iodide staining-based flow cytometry (reference value: 98.11 %); format: functional; settings: MG-63, 18 h, read-out: Activity; in short: as §1
[13] = target: T1, L-lactate dehydrogenase A chain; test: Inhibition of LDHA in human MG63 cells assessed as reduction in lactate formation at 2 to 10 uM incubated for 4 hrs; format: cell-based; settings: MG-63
In short: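 MG-63 cells were treated at 2, 5 and 10 µM for 4 h. Lactate was then measured in the culture medium and compared with untreated control, with P < 0.05.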

MG-63 [14] = test: Induction of apoptosis in human MG63 cells assessed as late apoptotic cells at 5 uM measured after 12 hrs by annexin V-propidium iodide staining-based flow cytometry (reference value: 0.91 %); format: functional; in short: as §1
MG-63 [15] = test: Induction of apoptosis in human MG63 cells assessed as necrotic cells at 5 uM measured after 18 hrs by annexin V-propidium iodide staining-based flow cytometry (reference value: 0.84 %); format: functional; in short: as §1
[16] = target: T1, L-lactate dehydrogenase A chain; test: Inhibition of LDHA in human MG63 cells assessed as increase in oxygen consumption rate incubated for 4 hrs by seahorse XFe96 analyser based assay; format: cell-based; settings: MG-63
MG-63 [17] = test: Induction of apoptosis in human MG63 cells assessed as early apoptotic cells at 10 uM measured after 24 hrs by annexin V-propidium iodide staining-based flow cytometry (reference value: 0.16 %); format: functional; in short: as §1
MG-63 [18] = test: Induction of apoptosis in human MG63 cells assessed as viable cells at 5 uM measured after 24 hrs by annexin V-propidium iodide staining-based flow cytometry (reference value: 96.30 to 98.11 %); format: functional; settings: MG-63, 24 h, read-out: Activity; in short: as §1
MG-63 [19] = test: Induction of apoptosis in human MG63 cells assessed as early apoptotic cells at 5 uM measured after 12 hrs by annexin V-propidium iodide staining-based flow cytometry (reference value: 0.14 %); format: functional; in short: as §1
MG-63 [20] = test: Induction of apoptosis in human MG63 cells assessed as late apoptotic cells at 5 uM measured after 18 hrs by annexin V-propidium iodide staining-based flow cytometry (reference value: 0.91 %); format: functional; in short: as §1
[21] = target: T1, L-lactate dehydrogenase A chain; test: Inhibition of LDHA in human MG63 cells assessed as reduction in extracellular acidification rate at 2 to 10 uM incubated for 4 hrs by seahorse XFe96 analyser based assay; format: cell-based; settings: MG-63
MG-63 [22] = test: Induction of apoptosis in human MG63 cells assessed as viable cells at 10 uM measured after 24 hrs by annexin V-propidium iodide staining-based flow cytometry (reference value: 96.30 %); format: functional; settings: MG-63, 24 h, read-out: Activity; in short: as §1
MG-63 [23] = test: Induction of apoptosis in human MG63 cells assessed as necrotic cells at 5 uM measured after 12 hrs by annexin V-propidium iodide staining-based flow cytometry (reference value: 0.84 %); format: functional; in short: as §1
MG-63 [24] = test: Induction of apoptosis in human MG63 cells assessed as viable cells at 2 uM measured after 24 hrs by annexin V-propidium iodide staining-based flow cytometry (reference value: 96.30 %); format: functional; settings: MG-63, 24 h, read-out: Activity; in short: as §1
MG-63 [25] = test: Induction of apoptosis in human MG63 cells assessed as late apoptotic cells at 10 uM measured after 24 hrs by annexin V-propidium iodide staining-based flow cytometry (reference value: 1.44 %); format: functional; in short: as §1
MG-63 [26] = test: Induction of apoptosis in human MG63 cells assessed as late apoptotic cells at 2 uM measured after 24 hrs by annexin V-propidium iodide staining-based flow cytometry (reference value: 1.44 %); format: functional; in short: as §1
MG-63 [27] = test: Antiproliferative activity against human MG63 cells assessed as reduction in cell viability at 5 uM incubated by IncuCyte zoom live cell analysis; format: functional, cell-based; settings: TDE = time-dependent effect
In short: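 MG-63 cells were exposed to 5 µM and imaged over time by IncuCyte Zoom live-cell analysis to follow growth.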

MG-63 [28] = test: Induction of apoptosis in human MG63 cells assessed as necrotic cells at 2 uM measured after 24 hrs by annexin V-propidium iodide staining-based flow cytometry (reference value: 2.10 %); format: functional; in short: as §1
MG-63 [29] = test: Induction of apoptosis in human MG63 cells assessed as necrotic cells at 10 uM measured after 24 hrs by annexin V-propidium iodide staining-based flow cytometry (reference value: 2.10 %); format: functional; in short: as §1
MG-63 [30] = test: Induction of apoptosis in human MG63 cells assessed as early apoptotic cells at 5 uM measured after 24 hrs by annexin V-propidium iodide staining-based flow cytometry (reference value: 0.14 to 0.16 %); format: functional; in short: as §1

- Kd [1]: 9.85 µM
- inhibition [2]: > 50%
- IC50 (U2OS): 9.5 µM
- EC50 [4]: 3.26 µM
Compound: Cc1c(C(=O)Nc2ccccc2)[n+]([O-])cn1-c1ccc2occc(=O)c2c1
- IC50 (SAOS-2): 13.6 µM
- IC50 (MG-63 [3]): 6.1 µM
- IC50 (HOS): 12.5 µM

- Kd [1]: 2.41 µM
- inhibition [8]: Active
- inhibition [2]: 91.2%
- inhibition [13]: Active
- IC50 (U2OS): 3.7 µM
- inhibition [16]: Dose-dependent effect
- EC50 [4]: 0.67 µM
- inhibition [21]: Active
Compound: Cc1c(C(=O)Nc2ccccc2)[n+]([O-])cn1-c1ccc2[nH]c(CC(C)C)nc2c1
- viability at 5 µM (MG-63 [5]): 92.3%
- Activity (MG-63 [6]): 0.4%
- Activity (MG-63 [7]): 1.32%
- IC50 (SAOS-2): 5.1 µM
- Activity (MG-63 [9]): Dose-dependent effect
- Activity (MG-63 [10]): 8.3 - 10.1%
- Activity (MG-63 [11]): 12.28 - 19.86%
- viability at 5 µM (MG-63 [12]): 83.8%
- Activity (MG-63 [14]): 5.08%
- Activity (MG-63 [15]): 4.56%
- IC50 (MG-63 [3]): 2.93 µM
- Activity (MG-63 [17]): 3.55%
- viability at 5 µM (MG-63 [18]): 66.6 to 78.3%
- Activity (MG-63 [19]): 0.34%
- Activity (MG-63 [20]): 10.37%
- viability at 10 µM (MG-63 [22]): 66.2%
- Activity (MG-63 [23]): 2.3%
- viability at 2 µM (MG-63 [24]): 94.8%
- Activity (MG-63 [25]): 20.03%
- Activity (MG-63 [26]): 3.21%
- Activity (MG-63 [27]): Tde
- Activity (MG-63 [28]): 1.54%
- Activity (MG-63 [29]): 10.19%
- Activity (MG-63 [30]): 1.1 - 3.47%
- IC50 (HOS): 4.6 µM

- Kd [1]: 6.41 µM
- inhibition [2]: > 50%
- IC50 (U2OS): 14.9 µM
- EC50 [4]: 3.03 µM
Compound: COc1ccc(-n2c[n+]([O-])c(C(=O)Nc3ccccc3)c2C)cc1N1CCCCS1(=O)=O
- IC50 (SAOS-2): 7.5 µM
- IC50 (MG-63 [3]): 6.47 µM
- IC50 (HOS): 10.2 µM
